V1R ag counter = agonists of human V1a receptor, primary screen, counter-screen for OXTR agonist project, fluorescence, CHO-V1R cells; Vasopressin V1a receptor (Homo sapiens), P37288; Fluo-8 calcium fluorescence, agonist mode; 0% DMSO, 100% 3 nM vasopressin; activation, % at 3 µM; hit rate 0.25% among 320,000; AID 2797, 2010;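 active means activation above the mean activation of all tested compounds plus 3 SD, per screening run, cut at about 20% in these data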;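 further: signal is peak over basal fluorescence ratio across a 100 second FLIPR read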
Target sequence (P37288 whole entry, looked up): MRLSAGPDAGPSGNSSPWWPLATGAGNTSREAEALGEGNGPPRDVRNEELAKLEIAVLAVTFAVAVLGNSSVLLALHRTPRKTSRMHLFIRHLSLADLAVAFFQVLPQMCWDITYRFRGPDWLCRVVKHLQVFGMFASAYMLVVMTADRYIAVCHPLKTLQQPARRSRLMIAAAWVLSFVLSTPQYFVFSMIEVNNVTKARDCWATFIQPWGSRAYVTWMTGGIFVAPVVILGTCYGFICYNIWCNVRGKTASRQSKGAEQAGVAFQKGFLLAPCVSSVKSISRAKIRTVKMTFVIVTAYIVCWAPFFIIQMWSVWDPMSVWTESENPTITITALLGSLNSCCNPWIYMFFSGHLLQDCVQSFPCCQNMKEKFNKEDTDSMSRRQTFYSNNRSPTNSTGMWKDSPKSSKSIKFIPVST
OXTR potentiator = human OXTR potentiators, primary screen, fluorescence, CHO-OTR cells, Fluo-8 calcium | Oxytocin receptor (Homo sapiens), P30559 | Fluo-8 calcium fluorescence, potentiator mode; 0% = oxytocin EC15, 100% = EC100 | activation, % at 3 µM | hit rate 0.061% among 320,000 | AID 2445, 2010;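 active means activation above that plate's cutoff, the mean activation of tested compounds plus 3 SD, cut at about 6.6% in these data, passing the limit was not always enough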
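Assay system: CHO cell line stably expressing human OTR. Reagent: EC15 oxytocin agonist. Dosing: single dose, 3.0 µM nominal final compound concentration. Timing: compound 6 min at room temperature before oxytocin, 100 s read. Signal: kinetic Fluo-8 calcium fluorescence. Controls: oxytocin EC15 low and EC100 high.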
OXTR agonist = human OXTR agonists, primary screen, fluorescence, CHO-OTR cells, Fluo-8 calcium; Oxytocin receptor (Homo sapiens), P30559; Fluo-8 calcium fluorescence; normalized: DMSO 0%, oxytocin 100%; activation, % at 3 µM; hit rate 0.32% among 320,000;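 active means activation above the mean of all tested compounds plus 3 SD, cutoff set per screening run, cut at about 20% in these data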;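 further: peak over basal fluorescence ratio from a 100 s FLIPR kinetic read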
CRFBP-R2 agonist = agonists of CRF-BP/CRF-R2 complex, primary screen, cell-based, HEK293, calcium dye fluorescence, uHTS; activation, % at 13.2 µM; hit rate 0.46% among 350,000; calcium dye fluorescence (FLIPR); percent of saturating CRF peptide response; AID 588473, 2011; CRF-binding protein / CRF receptor 2 complex (human);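 active means activation of at least 50%, plus an integration ratio under a set limit after plate pattern correction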
zfTRPN1 agonist = zebrafish TRPN1 channel agonists, primary screen, cell-based, HEK293, calcium fluorescence | transient receptor potential cation channel N1 (TRPN1/NompC), Danio rerio | HEK293 zebrafish TRPN1-YFP, Fluo-8 calcium fluorescence; 100% = response to 87 µM carbachol | activation, % at 3 µM | hit rate 0.18% among 220,000 | AID 1424, 2008;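 active means activation above its plate's cutoff, the mean activation of test wells on that plate plus 3 SD, cut at about 19% in these data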
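Control set: carbachol 87 µM as high control, DMSO as low control; system: HEK293 stable line with zebrafish TRPN1-YFP; read-out: % activation versus carbachol response; detection: intracellular calcium fluorescence with Fluo-8; doses: single test compound dose, 3 µM nominal, 0.3% DMSO; schedule: dye 1 h 37 °C plus 30 min RT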
TRPML3 agonist = human TRPML3 channel agonists, primary screen, cell-based, HEK293 TRPML3-YFP, Fluo-8 calcium fluorescence, 3 µM. Mucolipin-3 (Homo sapiens), Q8TDD5. 100% = the carbachol control signal. activation, % at 3 µM. hit rate 0.29% among 220,000. AID 1448, 2008;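 active means activation above its plate's cutoff, the mean activation of the plate's test wells plus 3 SD, cut at about 12% in these data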
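Material: TRPML3-YFP stable HEK293 cells | Dosing: One concentration, 3 µM nominal, 0.3% DMSO | Timing: 125 s total fluorescence read per well | Technique: Fluo-8 calcium dye fluorescence, ex 470-495, em 515-575 nm | Measure: Percent activation from peak-to-basal fluorescence ratio, scaled between DMSO and carbachol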
A number is an active result. The list is not random: actives were taken first. Their share in the collection is about 0.85%.

What do the screens show for `COc1ccc2nc3ccccc3[n+]([O-])c2c1`?
CRFBP-R2 agonist: 58.3

Results for Cc1ccc(SCC(=O)OCC(=O)N(C)CC(=O)Nc2ccc(F)cc2)cc1C ?
V1R ag counter: 23.0; OXTR potentiator: inactive; OXTR agonist: 23.7; CRFBP-R2 agonist: inactive

Results for CCOCCn1c(SCC(=O)OCc2ccccc2)nc2c1c(=O)[nH]c(=O)n2C ?
V1R ag counter: inactive; OXTR potentiator: inactive; OXTR agonist: inactive; CRFBP-R2 agonist: 55.7

How did CCCCNc1cc(C)nc(NCc2ccccc2)n1 do in these assays?
V1R ag counter: 27; OXTR potentiator: inactive; OXTR agonist: 30; CRFBP-R2 agonist: inactive; zfTRPN1 agonist: inactive; TRPML3 agonist: inactive

How did COc1cccc(NC(=O)CN(C)C(=O)CCNC(=O)c2ccccc2OC)c1 do in these assays?
CRFBP-R2 agonist: inactive

Results for CC(Oc1ccc(C(=O)c2ccccc2)cc1)C(=O)Nc1ccc(S(N)(=O)=O)cc1 (configuration not stated) ?
V1R ag counter: 22.3; OXTR potentiator: inactive; OXTR agonist: 32.9; CRFBP-R2 agonist: 61.2; zfTRPN1 agonist: inactive; TRPML3 agonist: inactive

What do the screens show for `O=C(NNC(=S)NC(=O)c1ccccc1Cl)c1cccc([N+](=O)[O-])c1`?
V1R ag counter: 23; OXTR potentiator: inactive; OXTR agonist: 28; CRFBP-R2 agonist: 65

What do the screens show for `CCOC(=O)C1=C(COC(=O)c2ncc(Cl)c(Cl)c2Cl)NC(=O)NC1C` (configuration not stated)?
V1R ag counter: inactive; OXTR potentiator: inactive; OXTR agonist: inactive; CRFBP-R2 agonist: inactive

How did O=[N+]([O-])c1ccc(N=Nc2c(Cl)cc(O)cc2Cl)cc1 do in these assays?
V1R ag counter: inactive; OXTR potentiator: inactive; OXTR agonist: inactive; CRFBP-R2 agonist: inactive; zfTRPN1 agonist: 20; TRPML3 agonist: 16

Results for COC(=O)c1c(C)[nH]c(O)c1C=Nc1ccc(Oc2ccccc2)cc1 ?
V1R ag counter: inactive; OXTR potentiator: inactive; OXTR agonist: inactive; CRFBP-R2 agonist: 59.3; zfTRPN1 agonist: inactive; TRPML3 agonist: inactive

What do the screens show for `Cc1ccc(O)c(C(=O)c2cc(C#N)c3nc4ccccc4n3c2)c1`?
V1R ag counter: inactive; OXTR potentiator: inactive; OXTR agonist: inactive; CRFBP-R2 agonist: 66; zfTRPN1 agonist: inactive; TRPML3 agonist: inactive

How did COc1ccc(OC)c(NC(=O)C(=O)NNC(=O)C23CC4CC(CC(C4)C2)C3)c1 do in these assays?
V1R ag counter: inactive; OXTR potentiator: inactive; OXTR agonist: inactive; CRFBP-R2 agonist: 55; zfTRPN1 agonist: 43; TRPML3 agonist: 27

How did O=C(CSc1nc2[nH]ncc2c(=O)[nH]1)Nc1cc(C(F)(F)F)ccc1Cl do in these assays?
CRFBP-R2 agonist: inactive

Results for COc1ccccc1CN(CC(=O)NCc1ccc(F)cc1)C(=O)c1csnn1 ?
V1R ag counter: inactive; OXTR potentiator: inactive; OXTR agonist: inactive; CRFBP-R2 agonist: inactive

Results for Cc1ccc[n+](-c2nc([O-])sc2C=O)c1 ?
V1R ag counter: inactive; OXTR potentiator: inactive; OXTR agonist: inactive; CRFBP-R2 agonist: 92; zfTRPN1 agonist: inactive; TRPML3 agonist: inactive

How did Brc1ccccc1CN1CCN(Cc2c[nH]c3ccccc23)CC1 do in these assays?
V1R ag counter: inactive; OXTR potentiator: inactive; OXTR agonist: inactive; CRFBP-R2 agonist: inactive

Results for NS(=O)(=O)c1ccc(CCNS(=O)(=O)c2cccc3nsnc23)cc1 ?
V1R ag counter: inactive; OXTR potentiator: inactive; OXTR agonist: inactive; CRFBP-R2 agonist: inactive

What do the screens show for `COc1ccc(C2SCCN2C(=S)Nc2ccc(Cl)cc2)cc1` (configuration not stated)?
V1R ag counter: inactive; OXTR potentiator: inactive; OXTR agonist: inactive; CRFBP-R2 agonist: inactive; zfTRPN1 agonist: inactive; TRPML3 agonist: inactive

What do the screens show for `O=[n+]1c2c(n([O-])c3cc(F)c(N4CCCC4)cc31)CCCC2`?
V1R ag counter: inactive; OXTR potentiator: inactive; OXTR agonist: inactive; CRFBP-R2 agonist: 55; zfTRPN1 agonist: inactive; TRPML3 agonist: inactive

What do the screens show for `Cc1cc(C)c(O)c(CN(C)Cc2cc(Cl)cc(Cl)c2O)c1`?
CRFBP-R2 agonist: inactive

What do the screens show for `O=C(NC(=S)NNC(=O)c1ccccc1O)c1ccc(F)cc1`?
V1R ag counter: 32; OXTR potentiator: inactive; OXTR agonist: 34; CRFBP-R2 agonist: inactive

What do the screens show for `COc1ccc(/C=C/C(=O)OCC(=O)NCc2ccccc2Cl)cc1OC`?
V1R ag counter: inactive; OXTR potentiator: inactive; OXTR agonist: inactive; CRFBP-R2 agonist: inactive

Results for CCOC(=O)c1c(C)[nH]c(O)c1C=Nc1ccc(Cl)cc1 ?
V1R ag counter: inactive; OXTR potentiator: inactive; OXTR agonist: inactive; CRFBP-R2 agonist: inactive; zfTRPN1 agonist: inactive; TRPML3 agonist: inactive

Results for CC(C)C[C@H]1CN=C(N(C)C)N1CCc1cccc(F)c1 ?
V1R ag counter: inactive; OXTR potentiator: inactive; OXTR agonist: inactive; CRFBP-R2 agonist: inactive

How did Cc1cc(C=O)c(C)n1-c1ccc(N2CCCCC2)c([N+](=O)[O-])c1 do in these assays?
V1R ag counter: inactive; OXTR potentiator: inactive; OXTR agonist: inactive; CRFBP-R2 agonist: inactive; zfTRPN1 agonist: inactive; TRPML3 agonist: inactive

Results for CN(C)c1ccc(/C=C2/NC(=O)NC2=O)cc1 ?
V1R ag counter: inactive; OXTR potentiator: inactive; OXTR agonist: inactive; CRFBP-R2 agonist: inactive; zfTRPN1 agonist: inactive; TRPML3 agonist: inactive

What do the screens show for `O=C(CSc1ccccc1F)NCC1(N2CCCCC2)CCCCC1`?
V1R ag counter: inactive; OXTR potentiator: inactive; OXTR agonist: inactive; CRFBP-R2 agonist: inactive

Results for Clc1cccc(Cl)c1-c1nnc2cccc(Cl)n12 ?
V1R ag counter: inactive; OXTR potentiator: inactive; OXTR agonist: inactive; CRFBP-R2 agonist: inactive; zfTRPN1 agonist: inactive; TRPML3 agonist: inactive

What do the screens show for `CCCCCCCCCCOC(=O)Cn1c(COc2ccccc2)[n+](C)c2ccccc21`?
V1R ag counter: 52.9; OXTR potentiator: inactive; OXTR agonist: 26.9; CRFBP-R2 agonist: inactive

Screening data: PubChem, several laboratories
